Tests used:
[1] = target: Human immunodeficiency virus type 1 reverse transcriptase (Human immunodeficiency virus 1, UniProt Q72547); experiment: Inhibition of human immunodeficiency virus-1 reverse transcriptase associated RNase H activity using 18-nucleotide 3,-fluorescein-labeled RNA substrate by fluorescence resonance energy transfer assay
How it was run: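 Inhibition of HIV RT-associated RNase H activity was measured by a previously described method, with β-thujaplicinol as positive control and IC50 as the readout.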

CEM-SS = experiment: Cytotoxicity against human CEM-SS cells assessed as cell growth inhibition; assay type: cell-based
How it was run: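 CEM-SS cells were exposed to compounds at concentrations up to 50 μM, and cytotoxicity was scored as cell growth inhibition.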

[2] = system: Human immunodeficiency virus 1; experiment: Antiviral activity against HIV1 infected in human H9 cells assessed as protection against virus-induced cytopathic effect by tetrazolium reduction based colorimetric technique; assay type: functional, organism-based
How it was run: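 HIV cytopathicity assay run by a previously reported protocol. Compounds tested at up to 50 μM, with dideoxycytidine as positive control.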

Row | IC50 [1] [µM] | EC50 ([2]; h9) | EC50 ([2]; Human immunodeficiency virus 1, H9, read-out: EC50) [µM] | SMILES | IC50 (CEM-SS) [µM]
1 | > 50 | Not Active | – | Cc1cc(=O)c(O[C@@H]2O[C@H](COC(=O)CC(C)(O)CC(=O)O)[C@@H](O)[C@H](O)[C@H]2O)cc2c1C[C@H](C(C)(C)O)CC2 (stereo partly specified) | > 50
2 | 34 | Not Active | – | C=C(C)[C@@H]1CCc2cc(O[C@@H]3O[C@H](COC(=O)CC(C)(O)CC(=O)O)[C@@H](O)[C@H](O)[C@H]3O)c(=O)cc(C)c2C1 (stereo partly specified) | > 50
3 | 0.26 | Not Active | – | CC(C)c1ccc(O)c(=O)c(O)c1 [BETA-THUJAPLICINOL] | 2.3
4 | – | – | 0.079 | Nc1ccn([C@H]2CC[C@@H](CO)O2)c(=O)n1 [ZALCITABINE] | 61

From ChEMBL document CHEMBL3425428, “Sesquiterpenoid tropolone glycosides from Liriosma ovata” (J Nat Prod, 2015)
